According to ChEMBL document CHEMBL5724801, “EUbOPEN Chemogenomics Library - Multiplex” (2024):
Where “and” joins values, the source holds several entries; their conditions need not be identical. Equal values may be shown once.

Test system: Fibroblast
Experiment: Multiplex assay against human fibroblast
Format: toxicity, cell-based
Summary of the method: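 Four dyes were applied at seeding to live cells: Hoechst33342, BioTracker Green Microtubule Cytoskeleton Dye, MitoTracker Red and Annexin V Alexa Fluor 680. Imaging after compound addition used a CQ1 microscope at 37°C and 5% CO2. CellPathfinder machine-learning gating then sorted cells into Hoechst high-intensity objects or normal cells, normal cells into healthy, pyknosed or fragmented nuclei, and pyknosed cells into mitotic or apoptotic, with tubulin, mitochondrial-mass and membrane-permeability phenotypes given as per cents of healthy-nucleus cells.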

[1] = 12 h, 1 µM, compound concentration 1 uM
[2] = 12 h, 10 µM, compound concentration 10 uM
[3] = 24 h, 1 µM, compound concentration 1 uM
[4] = 24 h, 10 µM, compound concentration 10 uM
[5] = 48 h, 1 µM, compound concentration 1 uM
[6] = 48 h, 10 µM, compound concentration 10 uM

Cc1c(-c2cc(-c3ccccc3Cl)no2)cnn1C1CCNCC1.Cl
Population Fragmented Nuclei (%) [1]: 12.32% and 5.31%
Population Healthy Nuclei (%) [1]: 58.77% and 79.2%
Population Hoechst High Intensity Objects (%) [1]: 0%
Population Membrane Permeable-Phenotype (%) [1]: 4.03% and 3.91%
Population Mitochondria Different-Phenotype (%) [1]: 17.74% and 8.94%
Population Mitotic Cells (%) [1]: 93.44% and 68.57%
Population Normal (%) [1]: 100%
Population Pyknosed Nuclei (%) [1]: 28.91% and 15.49%
Population Tubulin-Different-Phenotype (%) [1]: 32.26% and 22.91%
Total Cell Count [1]: 211 and 226
Population Apoptotic (%) [2]: 18.52% and 39.56%
Population Fragmented Nuclei (%) [2]: 8.72% and 4.05%
Population Healthy Nuclei (%) [2]: 41.74% and 54.95%
Population Hoechst High Intensity Objects (%) [2]: 0%
Population Membrane Permeable-Phenotype (%) [2]: 10.99% and 13.93%
Population Mitochondria Different-Phenotype (%) [2]: 46.15% and 28.69%
Population Mitotic Cells (%) [2]: 81.48% and 60.44%
Population Normal (%) [2]: 100%
Population Pyknosed Nuclei (%) [2]: 49.54% and 40.99%
Population Tubulin-Different-Phenotype (%) [2]: 73.63% and 83.61%
Total Cell Count [2]: 218 and 222
Population Apoptotic (%) [3]: 8% and 20.83%
Population Fragmented Nuclei (%) [3]: 12.4% and 7.5%
Population Healthy Nuclei (%) [3]: 67.6% and 82.5%
Population Hoechst High Intensity Objects (%) [3]: 0%
Population Membrane Permeable-Phenotype (%) [3]: 4.73% and 1.01%
Population Mitochondria Different-Phenotype (%) [3]: 7.69% and 3.54%
Population Mitotic Cells (%) [3]: 92% and 79.17%
Population Normal (%) [3]: 100%
Population Pyknosed Nuclei (%) [3]: 20% and 10%
Population Tubulin-Different-Phenotype (%) [3]: 33.73% and 29.8%
Total Cell Count [3]: 250 and 240
Population Apoptotic (%) [4]: 36.97% and 65.81%
Population Fragmented Nuclei (%) [4]: 10.44% and 3.51%
Population Healthy Nuclei (%) [4]: 24.18% and 28.07%
Population Hoechst High Intensity Objects (%) [4]: 0%
Population Membrane Permeable-Phenotype (%) [4]: 25% and 20.83%
Population Mitochondria Different-Phenotype (%) [4]: 63.64% and 60.42%
Population Mitotic Cells (%) [4]: 63.03% and 34.19%
Population Normal (%) [4]: 100%
Population Pyknosed Nuclei (%) [4]: 65.38% and 68.42%
Population Tubulin-Different-Phenotype (%) [4]: 72.73% and 68.75%
Total Cell Count [4]: 182 and 171
Population Apoptotic (%) [5]: 25% and 11.11%
Population Fragmented Nuclei (%) [5]: 10.69% and 10.92%
Population Healthy Nuclei (%) [5]: 83.79% and 85.92%
Population Hoechst High Intensity Objects (%) [5]: 0%
Population Membrane Permeable-Phenotype (%) [5]: 4.12% and 11.48%
Population Mitochondria Different-Phenotype (%) [5]: 9.05% and 0.82%
Population Mitotic Cells (%) [5]: 75% and 88.89%
Population Normal (%) [5]: 100%
Population Pyknosed Nuclei (%) [5]: 5.52% and 3.17%
Population Tubulin-Different-Phenotype (%) [5]: 31.28% and 31.15%
Total Cell Count [5]: 290 and 284
Population Apoptotic (%) [6]: 53.41% and 92.06%
Population Fragmented Nuclei (%) [6]: 14.67% and 6.71%
Population Healthy Nuclei (%) [6]: 37.5% and 51.01%
Population Hoechst High Intensity Objects (%) [6]: 0%
Population Mitochondria Different-Phenotype (%) [6]: 43.48% and 21.05%
Population Normal (%) [6]: 100%
Population Pyknosed Nuclei (%) [6]: 47.83% and 42.28%
Population Tubulin-Different-Phenotype (%) [6]: 15.94% and 32.89%
Total Cell Count [6]: 184 and 149

N#Cc1c(Oc2cccc(OS(=O)(=O)CCCC(F)(F)F)c2)cccc1C(F)(F)F
Population Apoptotic (%) [1]: 51% and 38%
Population Fragmented Nuclei (%) [1]: 13% and 27%
Population Healthy Nuclei (%) [1]: 63% and 48%
Population Hoechst High Intensity Objects (%) [1]: 2% and 7%
Population Membrane Permeable-Phenotype (%) [1]: 1% and 9%
Population Mitochondria Different-Phenotype (%) [1]: 7%
Population Mitotic Cells (%) [1]: 48% and 61%
Population Normal (%) [1]: 97% and 92%
Population Pyknosed Nuclei (%) [1]: 23% and 24%
Population Tubulin-Different-Phenotype (%) [1]: 38% and 59%
Total Cell Count [1]: 146 and 148
Population Apoptotic (%) [2]: 31% and 66%
Population Fragmented Nuclei (%) [2]: 14% and 42%
Population Healthy Nuclei (%) [2]: 59% and 22%
Population Hoechst High Intensity Objects (%) [2]: 6% and 7%
Population Mitochondria Different-Phenotype (%) [2]: 7% and 3%
Population Mitotic Cells (%) [2]: 68% and 33%
Population Normal (%) [2]: 93% and 92%
Population Pyknosed Nuclei (%) [2]: 26% and 35%
Population Tubulin-Different-Phenotype (%) [2]: 36% and 75%
Total Cell Count [2]: 180 and 138
Population Apoptotic (%) [3]: 50% and 54%
Population Fragmented Nuclei (%) [3]: 20% and 33%
Population Healthy Nuclei (%) [3]: 62% and 50%
Population Hoechst High Intensity Objects (%) [3]: 6% and 3%
Population Membrane Permeable-Phenotype (%) [3]: 1% and 5%
Population Mitochondria Different-Phenotype (%) [3]: 4% and 5%
Population Mitotic Cells (%) [3]: 50% and 45%
Population Normal (%) [3]: 93% and 96%
Population Pyknosed Nuclei (%) [3]: 17% and 16%
Population Tubulin-Different-Phenotype (%) [3]: 45% and 57%
Total Cell Count [3]: 148 and 147
Population Apoptotic (%) [4]: 44% and 61%
Population Healthy Nuclei (%) [4]: 59% and 23%
Population Hoechst High Intensity Objects (%) [4]: 5% and 8%
Population Mitochondria Different-Phenotype (%) [4]: 12% and 22%
Population Mitotic Cells (%) [4]: 55% and 38%
Population Normal (%) [4]: 94% and 91%
Population Pyknosed Nuclei (%) [4]: 27% and 36%
Population Tubulin-Different-Phenotype (%) [4]: 43% and 77%
Total Cell Count [4]: 174 and 127
Population Apoptotic (%) [5]: 60% and 38%
Population Fragmented Nuclei (%) [5]: 18% and 26%
Population Healthy Nuclei (%) [5]: 66% and 59%
Population Hoechst High Intensity Objects (%) [5]: 7% and 5%
Population Mitochondria Different-Phenotype (%) [5]: 5% and 2%
Population Mitotic Cells (%) [5]: 40% and 61%
Population Normal (%) [5]: 92% and 94%
Population Pyknosed Nuclei (%) [5]: 14%
Population Tubulin-Different-Phenotype (%) [5]: 42% and 56%
Total Cell Count [5]: 145 and 133
Population Apoptotic (%) [6]: 52% and 59%
Population Fragmented Nuclei (%) [6]: 20% and 43%
Population Healthy Nuclei (%) [6]: 54% and 31%
Population Hoechst High Intensity Objects (%) [6]: 9% and 2%
Population Mitochondria Different-Phenotype (%) [6]: 12% and 15%
Population Mitotic Cells (%) [6]: 47% and 40%
Population Normal (%) [6]: 90% and 97%
Population Pyknosed Nuclei (%) [6]: 24% and 25%
Population Tubulin-Different-Phenotype (%) [6]: 47% and 89%
Total Cell Count [6]: 172 and 150

Cc1ccc(-c2c(C(=O)CF)n(CCCO)c3ncnc(N)c23)cc1
Population Apoptotic (%) [1]: 36% and 12.9%
Population Fragmented Nuclei (%) [1]: 17.65% and 9.49%
Population Healthy Nuclei (%) [1]: 63.97% and 78.26%
Population Hoechst High Intensity Objects (%) [1]: 0%
Population Membrane Permeable-Phenotype (%) [1]: 1.15% and 2.53%
Population Mitochondria Different-Phenotype (%) [1]: 9.2% and 6.06%
Population Mitotic Cells (%) [1]: 64% and 87.1%
Population Normal (%) [1]: 100%
Population Pyknosed Nuclei (%) [1]: 18.38% and 12.25%
Population Tubulin-Different-Phenotype (%) [1]: 13.79% and 12.12%
Total Cell Count [1]: 136 and 253
Population Apoptotic (%) [2]: 6.98% and 18.18%
Population Fragmented Nuclei (%) [2]: 10.16% and 6%
Population Healthy Nuclei (%) [2]: 66.84% and 77.5%
Population Hoechst High Intensity Objects (%) [2]: 0%
Population Membrane Permeable-Phenotype (%) [2]: 4% and 4.52%
Population Mitochondria Different-Phenotype (%) [2]: 8% and 11.61%
Population Mitotic Cells (%) [2]: 93.02% and 81.82%
Population Normal (%) [2]: 100%
Population Pyknosed Nuclei (%) [2]: 22.99% and 16.5%
Population Tubulin-Different-Phenotype (%) [2]: 19.2% and 29.03%
Total Cell Count [2]: 187 and 200
Population Apoptotic (%) [3]: 12.12% and 12%
Population Healthy Nuclei (%) [3]: 62.58% and 87.98%
Population Hoechst High Intensity Objects (%) [3]: 0%
Population Membrane Permeable-Phenotype (%) [3]: 6.86% and 1.32%
Population Mitochondria Different-Phenotype (%) [3]: 2.94% and 5.29%
Population Mitotic Cells (%) [3]: 87.88% and 88%
Population Normal (%) [3]: 100%
Population Pyknosed Nuclei (%) [3]: 20.25% and 9.69%
Population Tubulin-Different-Phenotype (%) [3]: 14.71% and 10.57%
Total Cell Count [3]: 163 and 258
Population Apoptotic (%) [4]: 9.3% and 10%
Population Fragmented Nuclei (%) [4]: 8.8% and 4.95%
Population Healthy Nuclei (%) [4]: 71.3% and 85.15%
Population Hoechst High Intensity Objects (%) [4]: 0%
Population Membrane Permeable-Phenotype (%) [4]: 8.44% and 2.33%
Population Mitochondria Different-Phenotype (%) [4]: 4.55% and 5.81%
Population Mitotic Cells (%) [4]: 90.7% and 90%
Population Normal (%) [4]: 100%
Population Pyknosed Nuclei (%) [4]: 19.91% and 9.9%
Population Tubulin-Different-Phenotype (%) [4]: 23.38% and 29.07%
Total Cell Count [4]: 216 and 202
Population Apoptotic (%) [5]: 26.67% and 20%
Population Healthy Nuclei (%) [5]: 73.05% and 89.29%
Population Hoechst High Intensity Objects (%) [5]: 0%
Population Membrane Permeable-Phenotype (%) [5]: 1.64% and 1.78%
Population Mitotic Cells (%) [5]: 73.33% and 80%
Population Normal (%) [5]: 100%
Population Pyknosed Nuclei (%) [5]: 8.98% and 7.94%
Population Tubulin-Different-Phenotype (%) [5]: 7.38% and 16.44%
Total Cell Count [5]: 167 and 252
Population Apoptotic (%) [6]: 9.09% and 27.27%
Population Fragmented Nuclei (%) [6]: 7.76% and 9.13%
Population Healthy Nuclei (%) [6]: 87.21% and 80.29%
Population Hoechst High Intensity Objects (%) [6]: 0%
Population Membrane Permeable-Phenotype (%) [6]: 1.57% and 0.6%
Population Mitochondria Different-Phenotype (%) [6]: 8.9% and 2.4%
Population Mitotic Cells (%) [6]: 90.91% and 72.73%
Population Normal (%) [6]: 100%
Population Pyknosed Nuclei (%) [6]: 5.02% and 10.58%
Population Tubulin-Different-Phenotype (%) [6]: 9.42% and 27.54%
Total Cell Count [6]: 219 and 208
